The source made the active and inactive calls. No cut-off for these calls is given here.

The nature of test [1]: (§1) Inhibition of IL-1beta-induced PGE2 production in human HCA-7 cells at 1 uM after 72 hrs by EIA. The following applies: HCA-7, 72 h. The class given is functional. An outline of the steps: (§2)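 Screen of HCA-7 cells at 1 μM compound (DMSO) with 10 ng/ml IL-1β in serum-free medium for 72 h, after overnight DMEM/10% FBS culture and 18 h serum starvation. Supernatant PGE2 quantified by EIA, expressed as % reduction of PGE2 level ± SD, n = 3.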

In test [2] the target is T1, Prostaglandin G/H synthase 2 (Homo sapiens) (UniProt P35354).
T1 sequence (whole entry): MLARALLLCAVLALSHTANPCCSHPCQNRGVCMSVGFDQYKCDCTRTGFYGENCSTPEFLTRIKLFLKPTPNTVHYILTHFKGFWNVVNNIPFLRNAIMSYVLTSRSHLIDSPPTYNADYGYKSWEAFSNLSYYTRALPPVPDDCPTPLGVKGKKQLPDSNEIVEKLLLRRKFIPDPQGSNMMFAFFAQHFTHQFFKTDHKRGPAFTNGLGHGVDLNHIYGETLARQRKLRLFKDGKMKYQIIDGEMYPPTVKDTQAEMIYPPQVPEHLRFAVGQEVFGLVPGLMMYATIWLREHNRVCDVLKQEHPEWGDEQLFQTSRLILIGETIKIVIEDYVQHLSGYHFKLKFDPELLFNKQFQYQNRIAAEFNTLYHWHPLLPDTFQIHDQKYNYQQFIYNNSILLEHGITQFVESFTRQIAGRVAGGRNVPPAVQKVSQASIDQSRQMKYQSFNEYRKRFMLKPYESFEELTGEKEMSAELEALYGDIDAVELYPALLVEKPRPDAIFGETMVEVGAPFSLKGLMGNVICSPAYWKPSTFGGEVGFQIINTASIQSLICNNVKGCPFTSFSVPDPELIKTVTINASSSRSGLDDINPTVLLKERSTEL
The following applies: at 5 µM.

In test [3] the target is T2, Prostaglandin G/H synthase 2 (Homo sapiens, UniProt P35354).
T2 sequence (P35354 whole entry): T1 sequence (whole entry)
In words: Inhibition of COX2 by fluorescence assay.

Another test concerns HCA-7. The test is described as §1. The class given is functional. An outline of the steps:
as §2

Test [4] can be described thus: Inhibition of IL-1beta-induced PGE2 production in human HCA-7 cells after 72 hrs by EIA. Conditions: HCA-7, 72 h. In kind it is functional, cell-based. An outline of the steps:
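HCA-7 cells seeded and incubated overnight in DMEM/10% FBS, then serum-starved 18 h. Stimulated with 10 ng/ml IL-1β plus increasing compound concentrations (DMSO) in serum-free medium for 72 h. Supernatant PGE2 measured by EIA.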

The test system of a further test is A549. Description: Antitumor activity against human A549 cells xenografted in mouse at 100 mg/kg for 10 days relative to control. The class given is functional. Background: In xenograft studies the graft and the host belong to different species.
A short description of test [5]: Antitumor activity against human HCA-7 cells xenografted in mouse at 200 mg/kg for 5 days relative to control. In kind it is functional.
For the next test, the system named is SW837. Description: Antitumor activity against human SW837 cells xenografted in mouse at 200 mg/kg for 5 days relative to control. In kind it is functional.

Turning to `COc1ccc(Nc2nc(-c3ccc(C)cc3)cs2)cc1`, the inhibition (usually the change of the read-out against control, counted positive when it falls) at 1 µM in test [1] is 37.3%.
Consider `Clc1ccc(-c2csc(Nc3ccccc3)n2)cc1`, for which the inhibition at 1 µM in test [1] worked out at 51%.
On to `Clc1ccc(-c2csc(Nc3ccc4c(c3)OCO4)n2)cc1`, for which the inhibition in test [2] is 68.8%. Moreover, the inhibition at 1 µM in test [1] stood at 94.2%. Also, the IC50 (as a rule, the concentration at which inhibition is half-maximal) in test [3] amounted to 840 nM.
Turning to `COc1ccc(Nc2nc(-c3ccccc3)c(C(=O)c3ccccc3)s2)cc1`, in the test on HCA-7, the inhibition result was “inactive”.
As to `CC(=O)c1sc(Nc2ccc3c(c2)OCO3)nc1C`, in test [1], the inhibition at 1 µM is 25.3%.
Take `COc1cccc(-c2csc(Nc3ccc(Oc4ccccc4)cc3)n2)c1`: the midpoint of the response in test [4], the EC50, lay at 290 nM. In addition, in test [2], the inhibition was 40.3%. For the same molecule, the inhibition at 1 µM in test [1] is 88.9%. For the same molecule, the IC50 in test [3] is greater than 5000 nM.
For the molecule `COc1ccc(Nc2nc(C)c(C(C)=O)s2)cc1`, the inhibition at 1 µM in test [1] was determined as 58.5%.
As for `COc1ccccc1-c1csc(Nc2ccc(Oc3ccccc3)cc2)n1`, the EC50 (usually the concentration at which the effect is half-maximal) in test [4] was 180 nM. In test [2], the inhibition is 38.9%. The inhibition at 1 µM in test [1] worked out at 82%. The IC50 in test [3] is greater than 5000 nM.
As to `Clc1ccc(-c2csc(Nc3ccc(Oc4ccccc4)cc3)n2)cc1`, the T/C (as a rule, the result in the treated group divided by that in the control group, in per cent) with A549 turned out to be 38%; in test [5], 61%; with SW837 it was 40%. This molecule also displayed an EC50 in test [4] of 280 nM. The inhibition in test [2] was 32.1%. The inhibition at 1 µM in test [1] amounted to 75.5%. In test [3], this molecule registered an IC50 greater than 10000 nM.
`Fc1ccc(-c2csc(Nc3ccc(Oc4ccccc4)cc3)n2)cc1` gave an EC50 in test [4] of 120 nM. For the same molecule, in test [2], the inhibition worked out at 43.4%. Also, in test [1], the inhibition at 1 µM was 87.9%. The same molecule showed an IC50 in test [3] greater than 5000 nM.
Turning to `COc1ccc(Nc2nc(-c3ccc(C)c(C)c3)cs2)cc1`, the inhibition in test [2] worked out at 69.3%. In addition, the inhibition at 1 µM in test [1] was 73.9%. In test [3], this molecule displayed an IC50 of 1200 nM.
Consider `N#Cc1ccc(Nc2nc(-c3ccccc3)c(C(=O)c3ccccc3)s2)cc1`, for which the inhibition result with HCA-7 was “inactive”.
In the case of `O=C(c1ccccc1)c1sc(Nc2ccc3c(c2)OCO3)nc1-c1ccccc1`, the inhibition entry with HCA-7 was “inactive”.
Take `COc1ccc(Nc2nc(-c3ccc(OC)cc3)cs2)cc1`: in test [2], the inhibition amounted to 66.8%. Further, in test [1], the inhibition at 1 µM is 73.6%. Besides, the IC50 in test [3] came to 1370 nM.
As to `CC(=O)c1sc(Nc2ccc(C#N)cc2)nc1C`, the inhibition at 1 µM in test [1] came to 22.4%.
Consider `c1ccc(Oc2ccc(Nc3nc(-c4ccc(C5CCCCC5)cc4)cs3)cc2)cc1`, for which, in test [1], the inhibition at 1 µM amounted to 41.6%.
As for `COc1ccc(-c2csc(Nc3ccc(Oc4ccccc4)cc3)n2)cc1`, in test [4], the EC50 turned out to be 240 nM. For the same molecule, the inhibition in test [2] turned out to be 40.8%. Besides, the inhibition at 1 µM in test [1] is 80.4%. In addition, the IC50 in test [3] is greater than 5000 nM.
Regarding `Clc1ccccc1-c1csc(Nc2ccc3c(c2)OCO3)n1`, in test [2], the inhibition came out at 84.8%. Also, in test [1], the inhibition at 1 µM came out at 85.9%. Inhibition in test [3] was half-maximal at 910 nM (IC50).
For `N#Cc1ccc(Nc2nc(-c3ccc(Cl)cc3)cs2)cc1`, the inhibition at 1 µM in test [1] is 23.1%.
For `COc1cccc(-c2csc(Nc3ccc4c(c3)OCO4)n2)c1`, the inhibition in test [2] stood at 86%. In addition, the inhibition at 1 µM in test [1] worked out at 94.4%. In addition, the IC50 in test [3] was determined as 920 nM.
For the molecule `CCc1sc(Nc2ccc(Oc3ccccc3)cc2)nc1C`, the inhibition in test [2] came out at 41.3%. The inhibition at 1 µM in test [1] was determined as 87.1%. The same molecule returned an IC50 in test [3] greater than 5000 nM.
Turning to `c1ccc(Oc2ccc(Nc3nc(-c4ccc5ccccc5c4)cs3)cc2)cc1`, the inhibition at 1 µM in test [1] turned out to be 53.5%.
Consider `Clc1ccc(-c2csc(Nc3cccc4ccccc34)n2)cc1`, for which, in test [1], the inhibition at 1 µM amounted to 51.4%.
On to `CC(=O)c1sc(Nc2ccc(Oc3ccccc3)cc2)nc1C`, for which, in test [2], the inhibition stood at 28.9%. The inhibition at 1 µM in test [1] came to 87.9%. For the same molecule, in test [3], the IC50 was greater than 5000 nM.
Consider `COc1ccc(Nc2nc(-c3ccc(Cl)cc3)c(C)s2)cc1`, for which the inhibition in test [2] was determined as 12%. For the same molecule, the inhibition at 1 µM in test [1] is 89.3%. This molecule returned an IC50 in test [3] greater than 5000 nM.
For `CCc1sc(Nc2ccc(OC)cc2)nc1C`, in test [4], the EC50 was 320 nM. Further, the inhibition in test [2] came out at 49.3%. Moreover, the inhibition at 1 µM in test [1] came out at 94.4%. The same molecule came in with an IC50 in test [3] greater than 5000 nM.
In the case of `COc1cccc(Nc2nc(-c3ccc(Cl)cc3)cs2)c1`, the inhibition in test [2] was 55.1%. Further, in test [1], the inhibition at 1 µM was determined as 78.3%. In addition, half-maximal inhibition in test [3] (IC50) required 1390 nM.
Take `CC(=O)c1sc(Nc2ccccc2)nc1C`: in test [1], the inhibition at 1 µM came to 29.9%.
For the molecule `O=C(c1ccccc1)c1sc(Nc2ccc(Oc3ccccc3)cc2)nc1-c1ccccc1`, the inhibition at 1 µM in test [1] turned out to be 42%.
Turning to `c1ccc(-c2csc(Nc3ccc4c(c3)OCO4)n2)cc1`, in test [2], the inhibition is 114%. The inhibition at 1 µM in test [1] worked out at 98.2%. In test [3], the IC50 was found to be 410 nM.
With `COc1ccccc1-c1csc(Nc2ccc3c(c2)OCO3)n1`, the inhibition in test [2] came to 91.3%. Further, in test [1], the inhibition at 1 µM was 89%. The molecule further registered an IC50 in test [3] of 930 nM.
For the molecule `COc1ccc(-c2csc(Nc3ccc(C)cc3)n2)cc1`, the inhibition in test [2] stood at 73.1%. The inhibition at 1 µM in test [1] is 91.5%. In addition, half-maximal inhibition in test [3] (IC50) required 810 nM.
For `CN(c1ccc(O)cc1)c1nc(-c2ccc(Cl)cc2)cs1`, the inhibition in test [2] stood at 84.2%. Also, the inhibition at 1 µM in test [1] came out at 85.8%. Moreover, in test [3], the IC50 is 1080 nM.
In the case of `Cc1nc(Nc2ccc(Oc3ccccc3)cc2)sc1C(C)O` (stereo not given), the 50% effective concentration (EC50) in test [4] amounted to 90 nM. Besides, the inhibition at 1 µM in test [1] turned out to be 80.4%. Moreover, the IC50 in test [3] was greater than 5000 nM.
In test [4], `c1ccc(Oc2ccc(Nc3nc(-c4ccccc4)cs3)cc2)cc1` came in with an EC50 of 330 nM. In test [2], the inhibition stood at 31%. Moreover, the inhibition at 1 µM in test [1] was 79.6%. The molecule further showed an IC50 in test [3] greater than 5000 nM.
On to `COc1ccc(-c2csc(Nc3ccc4c(c3)OCO4)n2)cc1`, for which, in test [2], the inhibition was 94.4%. The inhibition at 1 µM in test [1] turned out to be 96.2%. For the same molecule, in test [3], the 50% inhibitory concentration (IC50) was 910 nM.

(Values after ChEMBL document CHEMBL2021771, “Synthesis and biological activity of 2-aminothiazoles as novel inhibitors of PGE2 production in cells” (Bioorg Med Chem Lett, 2012).)
